# Shown are actives, neighbours in structure and some others; about 10% of the full set was active somewhere.
# Diaph act CS: diaphorase activation or chemical reduction counter-screen; Diaphorase/resazurin coupled assay, resorufin fluorescence, 16 min; stronger effect = higher value; 1 = vehicle wells, 0 = NADH-free wells; activation factor at 20 µM; actives 0.005% (n = 190,000); AID 1229;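 active = diaphorase activity raised at least twofold by the compound at 20 µM; inactive = activation factor below 2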
#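 Material: Clostridium kluyveri diaphorase, purified enzyme; Quantity: enzyme 0.07 U/mL final; Medium: HEPES pH 7.4 buffer with MgCl2 and Tween 20; Dosing: single compound dose of 20 µM, 1% DMSO final; Schedule: 16 min reaction at room temperature; Measured by: red resorufin fluorescence at 544/590 nm excitation/emission.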
# WT yeast gro inh: growth inhibition of WT yeast, mitochondrial fusion screen. mitochondrial fusion phenotypic screen, WT strain. inhibition, % at 10 µM. actives 2.1% (n = 190,000); in the data active = inhibition above about 58%; tested in S. cerevisiae
# Lmaj promast: Leishmania major promastigote growth inhibition | Leishmania major promastigotes, resazurin fluorescence viability | inhibition, % at 10 µM | actives 9% (n = 200,000); in the data active = inhibition above about 50%;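 also: promastigotes grown with compound for 44 hours at 28 °C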
# PMI activator: phosphomannose isomerase (human) activation; purified human PMI, coupled resazurin fluorescence, 20 min; stronger effect = higher value; 1 = vehicle control, 0 substrate-free wells; activation factor at 20 µM; actives 0.005% (n = 190,000);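 active = activation factor of 2 or more at 20 µM, relative to plate controls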
# Target sequence (P34949 whole entry, looked up): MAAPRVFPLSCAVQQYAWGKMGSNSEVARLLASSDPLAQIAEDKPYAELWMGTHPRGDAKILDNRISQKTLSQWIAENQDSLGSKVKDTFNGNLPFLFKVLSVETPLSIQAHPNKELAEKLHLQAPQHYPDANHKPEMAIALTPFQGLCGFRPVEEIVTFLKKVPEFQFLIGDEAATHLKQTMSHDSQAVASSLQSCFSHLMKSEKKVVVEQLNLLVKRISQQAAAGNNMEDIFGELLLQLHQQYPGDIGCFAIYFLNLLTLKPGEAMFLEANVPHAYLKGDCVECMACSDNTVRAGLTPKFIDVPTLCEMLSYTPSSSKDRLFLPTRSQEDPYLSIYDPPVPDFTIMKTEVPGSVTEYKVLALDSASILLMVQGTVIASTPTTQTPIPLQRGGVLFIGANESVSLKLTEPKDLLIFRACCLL
# PMI act hi M6P: activators of human phosphomannose isomerase at near-saturating mannose 6-phosphate. coupled PMI enzyme assay, resazurin fluorescence, 20 min; stronger effect = higher value; 1 = untreated enzyme, 0 = substrate-free blank. activation factor at 20 µM. actives 0.34% (n = 190,000). AID 1216;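 active = activation factor of 2 or more at 20 µM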
#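 Test system: human phosphomannose isomerase with PGI, G6PDH, diaphorase coupling enzymes; amount: 15 ng/mL PMI; incubation: enzyme reaction with compound 20 min at room temperature; technique: resorufin fluorescence (Ex 544/Em 590 nm) from resazurin via diaphorase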
# * hit, by the source's call; . = no result shown.
SMILES,Diaph act CS,WT yeast gro inh,Lmaj promast,PMI activator,PMI act hi M6P
COc1cccc(CNC(=O)CN(c2cc(C)cc(C)c2)S(=O)(=O)c2c(C)noc2C)c1,0.8,9,65*,1,1
CC(C)(C)c1nc(S(=O)(=O)c2ccc(Cl)cc2)c(N2CCOCC2)o1,1,10,-7,1.6,2.1*
CCn1ccc2cc(OC)ccc2c1=S,0.9,1,-3,1.4,2*
Nc1c(C(=O)c2ccccc2)sc(Nc2ccccc2)c1S(=O)(=O)c1ccccc1,0.7,-14,95*,0.9,0.9
CN1CCN(C(=O)c2cc(-c3ccccc3)on2)CC1,0.9,-8,70*,1,1
COc1ccc(OCCOCCN2CCc3ccccc3C2)cc1,0.9,-8,93*,1,1.1
C#CCOc1ccc(/C=N/NC(=O)c2cccnc2)cc1OCC,1.1,12,-6,1.1,1.1
O=C(N/N=C/c1ccc([N+](=O)[O-])s1)c1ccccc1,1.2,52,100*,1.2,1
CC(C)[C@H](NC(N)=O)C(=O)Nc1cccc(S(=O)(=O)N2CCOCC2)c1,0.8,6,6,1.1,1.1
CC(=O)Nc1ccccc1C(=O)N1CCN(Cc2ccccc2)CC1,1,-16,3,1.1,1.1
O=C(CCl)N=c1sccn1Cc1cccc2ccccc12,1,16,27,1.3,1.2
CC(C)(C)C(=O)Nc1nnc(CSCc2ccccc2F)s1,1,2,100*,1,1
CS(=O)(=O)c1ccc(Cl)c(NC(=O)CCl)c1,0.9,1,17,1,0.9
c1ccc(CN2CCN(c3nc(-c4ccccn4)nc4ccccc34)CC2)cc1,1,48,100*,0.9,0.8
c1ccc(C2c3c(ccc4ccccc34)Oc3ncn4nc(-c5ccco5)nc4c32)cc1 (centres undefined),0.9,17,47,0.9,0.9
O=C(c1ccc2c(c1)OCO2)N1CCN(c2ccc(C(F)(F)F)cn2)CC1,0.9,2,76*,0.8,1
COC(=O)c1ccc(COc2cc([N+](=O)[O-])cc3cccnc23)o1,.,26,19,.,.
N/C(=N\OC(=O)c1cc(Cl)ccc1Cl)c1ccccn1,1.1,6,33,1,1.1
O=C(CN1CCN(CC(=O)c2ccc(F)cc2)CC1)Nc1ccccc1Cl,0.9,12,-5,1.4,2.2*
O=C(CSC1=NC2(CCCCC2)N=C1c1ccccc1)Nc1ccc2c(c1)OCCO2,0.8,24,17,0.9,0.9
Cc1ccc(-n2ncc(C(=O)Nc3cc(Cl)cc(Cl)c3)c2C2CCNCC2)cc1C,1,18,101*,1,0.9
COc1ccc2nc(N/C(N)=N/C(=S)Nc3cccc(C)c3)nc(C)c2c1,1,27,-3,1,1
COc1cc(CNCc2ccccn2)ccc1OCc1c(Cl)cccc1Cl,1.1,1,100*,1,1
Cc1ccc(C)c2c1cc(C)c1nnc(SCC(=O)NCc3ccc4c(c3)OCO4)n12,1,11,70*,1,1
COc1ccc(Nc2nc(NC(C)(C)C)nc(N3CCCC3)n2)c(OC)c1,0.7,84*,96*,0.9,1
SMILES,Diaph act CS,WT yeast gro inh,Lmaj promast,PMI activator,PMI act hi M6P
CCS(=O)(=O)N1Cc2ccccc2CC1C(=O)Nc1nc(C)cs1 (centres undefined),1,23,6,1.1,1.1
COc1ccc(N(C(=O)c2ccccc2C)S(=O)(=O)c2cccs2)cc1,1,17,94*,1,1
CCn1c(SCC(=O)N2CCN(C(=O)c3ccco3)CC2)nnc1C(C)C,0.9,-1,-5,0.9,0.9
CC(=O)c1cccc(NC(=O)Cc2ccc3c(c2)CCCC3)c1,0.9,12,81*,0.9,0.9
O=S(=O)(c1ccccc1)c1cnn(-c2ccccc2)c1-c1ccc(Cl)cc1,0.7,34,55*,0.9,0.9
O=C(/C=C/c1ccccc1Cl)Nc1ccncc1,0.8,13,100*,1,1.1
Cc1cc(Oc2nc3c(C)cccn3c(=O)c2/C=C(\C#N)S(=O)(=O)c2ccccc2)ccc1Cl,1,24,54*,1.1,1.1
O=C(NCCCCO)c1ccc2c3c(cccc13)CC2,0.8,3,-5,1,1
CCn1ncc(CN2CCCC(C(=O)c3cccc(OC(C)C)c3)C2)c1C (centres undefined),1,4,80*,1,1.1
Cc1ccc2nc(-c3cccnc3)cc(C(=O)Nc3ccc(F)cc3C)c2c1,1,20,15,1.1,1.1
COc1ccc(OC)c(S(=O)(=O)N2CCC(C(=O)NCc3ccccc3)CC2)c1,0.9,-18,-2,1,1
CCC(C)NC(=O)c1ccccc1NC(=O)c1ccc(CSc2ccc(C)cc2)cc1 (centres undefined),0.7,9,-1,0.8,0.8
Cc1cc(C)c(NS(=O)(=O)c2cccc3cccnc23)c(C)c1,0.9,-10,11,0.9,1
CC(=O)N1C(=O)/C(=C2\SC(=S)N(NS(=O)(=O)c3ccc(C)cc3)C2=O)c2ccccc21,0.9,7,-6,0.8,0.6
O=C(NCCN1CCOCC1)c1cc(Cl)ccc1[N+](=O)[O-],1,-8,-9,1,1.1
COc1ccc2o/c(=N\O)c(C(=O)Nc3ccc(C)cc3)cc2c1,0.9,4,50*,0.9,0.9
Cc1cccc(CCNC(=O)CCNC(=O)Cn2ccc3ccccc3c2=O)c1,0.9,15,-6,1,1
O=C(Nc1ccc(Cl)c(C(F)(F)F)c1)c1ccco1,0.9,72*,31,0.9,1
Cc1ccc2cc3c(N)c(C(=O)N4CC(=O)Nc5ccccc54)sc3nc2c1,0.9,2,0,1.3,2.1*
CCCCCC(O)(CCN1CCCCC1)c1ccc(OCC)cc1 (centres undefined),1.1,6,27,1.1,1
